Source: ChEMBL document CHEMBL2424634, “Synthesis and SAR studies of 5-(pyridin-4-yl)-1,3,4-thiadiazol-2-amine derivatives as potent inhibitors of Bloom helicase” (Bioorg Med Chem Lett, 2013)
Converted amounts (≈) assume the structure as drawn. The source made the active and inactive calls. The calls are words filed in the database; no cut-off is given here.

Columns and labels:
Liver = test: Half life in mouse liver microsomes in presence of NADPH; assay type: ADME, Microsome
[1] = Metabolic stability of the compound in mouse plasma assessed as compound remaining after 5 hrs; assay type: ADME, cell-free; settings: read-out: Stability
[2] = Kinetic solubility of the compound in PBS buffer at pH 7.4; assay type: physicochemical; settings: read-out: Kinetic_solubility
Summary of the method: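 Kinetic solubility in PBS, pH 7.4, determined by chemiluminescent nitrogen detection (CLND) and by UV-Vis detection.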

[3] = biological target: T1, ATP-dependent DNA helicase Q1 (Homo sapiens, UniProt P46063); test: Inhibition of RECQ1 (unknown origin) by gel-based DNA unwinding assay
T1 sequence (P46063 whole entry): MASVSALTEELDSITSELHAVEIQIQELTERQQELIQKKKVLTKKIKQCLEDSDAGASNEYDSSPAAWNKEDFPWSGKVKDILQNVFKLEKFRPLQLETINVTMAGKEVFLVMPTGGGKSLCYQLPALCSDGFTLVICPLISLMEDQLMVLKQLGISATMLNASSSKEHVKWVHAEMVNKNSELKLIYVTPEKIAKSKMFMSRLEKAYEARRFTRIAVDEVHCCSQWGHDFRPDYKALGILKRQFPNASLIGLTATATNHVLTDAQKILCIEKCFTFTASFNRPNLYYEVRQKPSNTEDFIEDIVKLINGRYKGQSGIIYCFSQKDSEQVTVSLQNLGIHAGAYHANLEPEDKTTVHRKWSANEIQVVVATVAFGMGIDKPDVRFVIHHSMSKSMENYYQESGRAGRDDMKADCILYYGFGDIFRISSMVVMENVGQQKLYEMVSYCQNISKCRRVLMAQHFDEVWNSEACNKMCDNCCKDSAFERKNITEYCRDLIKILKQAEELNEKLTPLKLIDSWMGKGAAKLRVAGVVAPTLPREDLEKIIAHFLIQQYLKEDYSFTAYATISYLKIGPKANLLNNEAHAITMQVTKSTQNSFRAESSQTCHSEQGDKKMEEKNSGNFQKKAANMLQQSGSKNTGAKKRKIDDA

[4] = biological target: Bifunctional 3'-5' exonuclease/ATP-dependent helicase WRN (Homo sapiens, UniProt Q14191); test: Inhibition of WRN (unknown origin) by gel-based DNA unwinding assay
[5] = biological target: T2, RecQ-like DNA helicase BLM (Homo sapiens, UniProt P54132); test: Inhibition of BLM (unknown origin) by gel-based DNA unwinding assay
Homo sapiens [6] = species: Homo sapiens; test: Selectivity ratio of IC50 for WRN (unknown origin) to IC50 for BLM (unknown origin)
Homo sapiens [7] = species: Homo sapiens; test: Increase of sister chromatid exchange in human BLM-deficient PSNG13 cells at 1 to 5 uM; assay type: functional
Summary of the method: (§1)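 Used an isogenic pair of cell lines derived from GM08505 Bloom syndrome cells: PSNF5 (expresses BLM) and PSNG13 (lacks BLM). Cells were treated across a dose range and sister chromatid exchange frequency was scored.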

[8] = biological target: T2, RecQ-like DNA helicase BLM; test: Inhibition of BLM in human PSNF5 cells assessed as increase of sister chromatid exchange at 1 to 5 uM; assay type: cell-based; summary of the method: as §1
[9] = biological target: T2, RecQ-like DNA helicase BLM; test: Displacement of TAMRA-labeled oligonucleotide from BLM (unknown origin)
[10] = biological target: T2, RecQ-like DNA helicase BLM; test: Inhibition of BLM (unknown origin) binding to single-stranded DNA by fluorescence polarization analysis
[11] = biological target: T2, RecQ-like DNA helicase BLM; test: Non-competitive inhibition of BLM (unknown origin) using ATP by Lineweaver-Burk double reciprocal plot analysis

Bifunctional 3'-5' exonuclease/ATP-dependent helicase WRN, sequence (Q14191 whole entry): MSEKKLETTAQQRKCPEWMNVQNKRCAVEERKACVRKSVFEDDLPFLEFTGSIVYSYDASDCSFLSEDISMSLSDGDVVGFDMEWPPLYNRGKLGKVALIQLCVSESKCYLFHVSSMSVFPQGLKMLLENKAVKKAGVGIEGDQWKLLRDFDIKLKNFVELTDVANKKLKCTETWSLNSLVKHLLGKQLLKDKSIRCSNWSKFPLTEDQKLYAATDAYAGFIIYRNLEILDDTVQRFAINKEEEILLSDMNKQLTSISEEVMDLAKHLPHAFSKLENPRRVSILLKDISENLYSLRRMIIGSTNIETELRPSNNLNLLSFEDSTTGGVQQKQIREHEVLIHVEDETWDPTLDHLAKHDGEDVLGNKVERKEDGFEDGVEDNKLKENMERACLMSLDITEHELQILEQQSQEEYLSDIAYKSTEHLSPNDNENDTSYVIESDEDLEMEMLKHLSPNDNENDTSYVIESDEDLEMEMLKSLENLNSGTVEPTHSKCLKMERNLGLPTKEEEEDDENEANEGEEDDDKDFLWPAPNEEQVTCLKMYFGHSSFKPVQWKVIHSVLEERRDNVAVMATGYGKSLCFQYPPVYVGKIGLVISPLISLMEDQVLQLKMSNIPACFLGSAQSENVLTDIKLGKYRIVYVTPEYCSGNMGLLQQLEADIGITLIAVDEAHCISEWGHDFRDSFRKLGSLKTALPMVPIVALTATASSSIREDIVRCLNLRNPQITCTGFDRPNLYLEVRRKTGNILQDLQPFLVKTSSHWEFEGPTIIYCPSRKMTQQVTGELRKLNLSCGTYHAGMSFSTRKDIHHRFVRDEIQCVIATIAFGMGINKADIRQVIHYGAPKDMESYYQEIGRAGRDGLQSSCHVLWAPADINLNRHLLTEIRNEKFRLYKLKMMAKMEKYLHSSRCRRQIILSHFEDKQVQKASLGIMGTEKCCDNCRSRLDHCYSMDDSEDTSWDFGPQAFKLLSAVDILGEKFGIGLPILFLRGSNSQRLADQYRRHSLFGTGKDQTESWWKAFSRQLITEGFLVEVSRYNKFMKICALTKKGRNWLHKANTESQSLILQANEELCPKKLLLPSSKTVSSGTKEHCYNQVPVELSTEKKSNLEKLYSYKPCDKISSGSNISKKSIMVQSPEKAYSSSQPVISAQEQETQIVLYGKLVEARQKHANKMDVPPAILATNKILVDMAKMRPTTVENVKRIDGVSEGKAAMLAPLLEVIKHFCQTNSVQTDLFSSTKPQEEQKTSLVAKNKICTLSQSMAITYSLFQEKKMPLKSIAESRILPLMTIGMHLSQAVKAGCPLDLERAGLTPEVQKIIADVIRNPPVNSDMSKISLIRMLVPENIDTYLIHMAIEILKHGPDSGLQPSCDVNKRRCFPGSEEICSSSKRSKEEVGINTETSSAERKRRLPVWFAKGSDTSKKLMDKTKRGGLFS
T2 sequence (P54132 whole entry): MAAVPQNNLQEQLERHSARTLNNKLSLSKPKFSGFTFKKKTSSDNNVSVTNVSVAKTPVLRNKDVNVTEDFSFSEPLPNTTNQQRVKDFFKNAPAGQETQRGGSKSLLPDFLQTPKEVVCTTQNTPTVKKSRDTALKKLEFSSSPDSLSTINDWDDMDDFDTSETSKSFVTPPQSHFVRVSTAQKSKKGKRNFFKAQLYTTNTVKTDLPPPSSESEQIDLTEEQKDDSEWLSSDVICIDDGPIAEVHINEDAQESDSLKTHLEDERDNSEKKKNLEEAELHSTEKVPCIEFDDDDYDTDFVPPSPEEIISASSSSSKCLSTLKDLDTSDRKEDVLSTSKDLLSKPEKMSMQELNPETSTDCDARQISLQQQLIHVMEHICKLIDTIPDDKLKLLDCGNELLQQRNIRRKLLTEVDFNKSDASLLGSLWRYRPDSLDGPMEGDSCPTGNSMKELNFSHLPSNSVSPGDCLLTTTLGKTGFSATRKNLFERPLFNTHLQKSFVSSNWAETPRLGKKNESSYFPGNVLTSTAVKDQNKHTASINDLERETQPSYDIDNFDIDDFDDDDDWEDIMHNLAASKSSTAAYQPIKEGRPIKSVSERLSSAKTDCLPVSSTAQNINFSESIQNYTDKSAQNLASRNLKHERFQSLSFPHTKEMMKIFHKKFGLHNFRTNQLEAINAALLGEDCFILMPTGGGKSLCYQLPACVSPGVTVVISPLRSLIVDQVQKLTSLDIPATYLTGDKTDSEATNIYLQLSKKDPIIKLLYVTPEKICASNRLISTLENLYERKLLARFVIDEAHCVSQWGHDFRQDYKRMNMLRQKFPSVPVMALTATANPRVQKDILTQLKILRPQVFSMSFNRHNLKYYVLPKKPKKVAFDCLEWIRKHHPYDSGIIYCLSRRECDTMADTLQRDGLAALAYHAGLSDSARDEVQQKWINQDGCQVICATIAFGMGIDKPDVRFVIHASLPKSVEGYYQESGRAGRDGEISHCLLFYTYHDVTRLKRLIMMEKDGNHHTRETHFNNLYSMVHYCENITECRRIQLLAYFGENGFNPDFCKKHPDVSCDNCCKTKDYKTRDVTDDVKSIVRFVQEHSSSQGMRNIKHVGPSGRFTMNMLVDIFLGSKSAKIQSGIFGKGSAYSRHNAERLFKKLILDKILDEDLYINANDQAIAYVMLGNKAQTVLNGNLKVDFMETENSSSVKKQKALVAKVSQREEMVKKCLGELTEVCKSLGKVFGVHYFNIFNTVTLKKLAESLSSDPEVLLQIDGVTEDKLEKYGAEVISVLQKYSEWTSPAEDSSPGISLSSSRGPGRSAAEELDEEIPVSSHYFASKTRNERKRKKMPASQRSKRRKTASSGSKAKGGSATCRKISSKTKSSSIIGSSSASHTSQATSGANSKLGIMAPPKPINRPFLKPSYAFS

Row | Compound | IC50 ([5]; read-out: IC50) [µM] | IC50 [5] | also measured
1 | O=C(Nc1ccc(F)c(C(F)(F)F)c1)Nc1nnc(-c2ccncc2)s1 | – | – | t1/2 (Liver): > 1.33 h; remaining at 5 h [1]: 100%; solubility kinetic [2]: 1 µM (≈ 0.383 µg/mL); IC50 [3]: > 50 µM; IC50 [4]: 2.7 µM
2 | O=S(=O)(Cc1ccc(Cl)c(Cl)c1)Nc1nnc(-c2ccncc2)s1 | – | Not Active | –
3 | N#C/N=C(/Nc1ccc(F)c(C(F)(F)F)c1)Nc1nnc(-c2ccncc2)s1 | – | Not Active | –
4 | O=c1c(Nc2ccc(Cl)c(Cl)c2)c(Nc2nnc(-c3ccncc3)s2)c1=O | 4.3 | – | –
5 | CN(C(=O)Nc1ccc2ccccc2c1)c1nnc(-c2ccncc2)s1 | – | Not Active | –
6 | O=C(Nc1ccc(-c2cn[nH]c2)c(C(F)(F)F)c1)Nc1nnc(-c2ccncc2)s1 | 14.2 | – | –
7 | O=C(Nc1nnc(-c2ccncc2)s1)Oc1ccc2ccccc2c1 | – | Not Active | –
8 | N#Cc1ccc(NC(=O)Nc2nnc(-c3ccncc3)s2)cc1 | 7.9 | – | –
9 | O=C(Nc1ccc(Cl)c(Cl)c1)N1CCC(c2ccncc2)C1 (stereo not given) | – | Not Active | –
10 | N#Cc1cc(NC(=O)Nc2nnc(-c3ccncc3)s2)ccc1-c1cn[nH]c1 | 1.1 | – | Activity (Homo sapiens [7]): inactive; inhibition [8]: Dose-dependent effect; inhibition [9]: Active; inhibition [10]: Dose-dependent effect; t1/2 (Liver): > 1.33 h; remaining at 5 h [1]: 100%; solubility kinetic [2]: 10 µM (≈ 3.88 µg/mL); Ratio IC50 (Homo sapiens [6]): 6.5; IC50 [3]: > 50 µM; IC50 [4]: 7.1 µM; inhibition [11]: Active
11 | N#Cc1cccc(NC(=O)Nc2nnc(-c3ccncc3)s2)c1 | 8.9 | – | –
12 | O=C(Nc1ccc(-n2cncn2)c(C(F)(F)F)c1)Nc1nnc(-c2ccncc2)s1 | 36 | – | –
13 | N#Cc1cc(NC(=O)Nc2nnc(-c3ccncc3)s2)ccc1-c1ccc[nH]1 | 1.8 | – | –
14 | O=C(Nc1ccc(-n2ccnc2)c(F)c1)Nc1nnc(-c2ccncc2)s1 | 10 | – | –
15 | N#Cc1ccc(NC(=O)Nc2nnc(-c3ccncc3)s2)cc1Br | 0.91 | – | –
16 | N#Cc1ccc(NC(=O)Nc2nnc(-c3ccncc3)s2)cc1Cl | 1.6 | – | –
17 | O=C(Nc1ccc(Cl)c(Cl)c1)Nc1nnc(NC2CCNCC2)s1 | – | Not Active | –
18 | Nc1ccc(NC(=O)Nc2nnc(-c3ccncc3)s2)cc1C(F)(F)F | 40 | – | –
19 | O=C(Nc1ccc(-n2cncn2)c(F)c1)Nc1nnc(-c2ccncc2)s1 | 14.1 | – | –
20 | Cc1cc(NC(=O)Nc2nnc(-c3ccncc3)s2)ccc1-c1cn[nH]c1 | 16.8 | – | –
21 | O=C(Nc1ccc(F)cc1)Nc1nnc(-c2ccncc2)s1 | 14.1 | – | –
22 | O=C(Nc1ccc(Cl)c(Cl)c1)NC1CCN(c2ccncc2)CC1 | – | Not Active | –
23 | N#Cc1ccc(NC(=O)Nc2nnc(-c3ccncc3)s2)cc1C(F)(F)F | 5.6 | – | –
24 | O=C(Nc1ccc(Br)cc1)Nc1nnc(-c2ccncc2)s1 | 12.6 | – | –
25 | O=C(Nc1ccc(Cl)c(Cl)c1)N1CCN(c2ccncc2)CC1 | – | Not Active | –
26 | O=C(Cc1ccc2ccccc2c1)Nc1nnc(-c2ccncc2)s1 | – | Not Active | –
27 | CN1CCN(c2nnc(NC(=O)Nc3ccc(Cl)c(Cl)c3)s2)CC1 | – | Not Active | –

The next lines start with results.

Row | IC50 ([5]; read-out: IC50) [µM] | IC50 [5] | Compound | also measured
28 | 49 | – | Nc1ccc(-c2nnc(NC(=O)Nc3ccc(Cl)c(Cl)c3)s2)cc1 | –
29 | 2.1 | – | O=C(Nc1ccc(Br)c(Br)c1)Nc1nnc(-c2ccncc2)s1 | Ratio IC50 (Homo sapiens [6]): 1.4; IC50 [4]: 2.9 µM
30 | 7.1 | – | O=C(Nc1ccc(Cl)c(C(F)(F)F)c1)Nc1nnc(-c2ccncc2)s1 | –
31 | – | Not Active | O=C(Nc1ccc(Cl)c(Cl)c1)Nc1nnc(-c2ccccn2)s1 | –
32 | 4 | – | S=C(Nc1ccc(Cl)c(Cl)c1)Nc1nnc(-c2ccncc2)s1 | –
33 | 15.8 | – | Cc1cc(NC(=O)Nc2nnc(-c3ccncc3)s2)ccc1F | –
34 | 11.2 | – | Nc1cc(NC(=O)Nc2nnc(-c3ccncc3)s2)ccc1Cl | –
35 | – | Not Active | O=C(Nc1ccc(Cl)c(Cl)c1)Nc1nnc(-c2ccncc2)o1 | –
36 | 40 | – | O=C(Nc1ccc(Cl)cc1)Nc1nnc(-c2ccncc2)s1 | –
37 | 28.1 | – | O=C(Nc1ccc(Cl)c(Cl)c1)Nc1nc(-c2ccncc2)cs1 | –
38 | 1.4 | – | O=C(Nc1ccc(Cl)c(Cl)c1)Nc1nnc(-c2ccncc2)s1 | Ratio IC50 (Homo sapiens [6]): 2.4; IC50 [3]: > 50 µM; IC50 [4]: 3.4 µM
39 | 0.11 | – | N#Cc1cc(NC(=O)Nc2nnc(-c3ccncc3)s2)ccc1Br | Ratio IC50 (Homo sapiens [6]): 10; IC50 [3]: > 50 µM; IC50 [4]: 1.1 µM
40 | 0.1 | – | N#Cc1cc(NC(=O)Nc2nnc(-c3ccncc3)s2)ccc1Cl | Ratio IC50 (Homo sapiens [6]): 16; IC50 [4]: 1.6 µM
41 | 13.4 | – | Cc1cc(NC(=O)Nc2nnc(-c3ccncc3)s2)ccc1Br | –
42 | 3.5 | – | O=C(Nc1ccc(Cl)c(Cl)c1)Nc1nnc(-c2cccnc2)s1 | –
43 | – | Not Active | O=C(Nc1ccc(Cl)c(Cl)c1)Nc1nnc(-c2ccccc2)s1 | –
44 | 14.1 | – | NC(=Nc1ccc(Cl)c(Cl)c1)Nc1nnc(-c2ccncc2)s1 | –
45 | 0.3 | – | N#Cc1cc(NC(=O)Nc2nnc(-c3ccncc3)s2)ccc1F | Ratio IC50 (Homo sapiens [6]): 7.3; IC50 [3]: > 50 µM; IC50 [4]: 2.2 µM
46 | – | Not Active | O=C(Nc1ccc(Cl)c(Cl)c1)Nc1ccc(-c2ccncc2)s1 | –
47 | – | Not Active | O=C(Nc1ccc(Cl)c(Cl)c1)Nc1ncc(-c2ccncc2)s1 | –
48 | – | Not Active | O=C(Nc1ccc(Cl)c(Cl)c1)Nc1cc(-c2ccncc2)n[nH]1 | –
49 | 3.2 | – | Cc1cc(NC(=O)Nc2nnc(-c3ccncc3)s2)ccc1C#N | –
50 | 7.9 | – | Cc1cc(NC(=O)Nc2nnc(-c3ccncc3)s2)ccc1Cl | –
51 | 4 | – | O=C(Nc1ccc(Cl)c(Cl)c1)Nc1cccc(-c2ccncc2)n1 | –
52 | 1.3 | – | O=C(Nc1ccc(Cl)c([N+](=O)[O-])c1)Nc1nnc(-c2ccncc2)s1 | –
53 | 8.9 | – | O=C(Nc1ccc(F)c(F)c1)Nc1nnc(-c2ccncc2)s1 | –
54 | – | Not Active | O=C(Nc1ccc(Cl)c(Cl)c1)Nc1nnc(C2CCCCC2)s1 | –
55 | – | Not Active | O=C(Nc1ccccc1)Nc1nnc(-c2ccncc2)s1 | –
56 | – | Not Active | O=C(Nc1ccc(Cl)c(Cl)c1)Nc1ccnc(-c2ccncc2)n1 | –
57 | – | Not Active | O=C(Nc1ccc(Cl)c(Cl)c1)Nc1nnc(N2CCNCC2)s1 | –
